Each block holds one molecule with its values, some of them ahead of it.
What was measured:
MYC = MYC (Homo sapiens, UniProt P01106); test: Affinity for MYC; assay type: binding
[1] = Mouse i.v. PK study of 5g; assay type: in vivo, C57Bl6 mice; details: 5g versus 5a
[2] = Oxidation susceptibility / stability with rat liver microsomes by mass analysis; assay type: in vitro ADME; details: 37 °C
In short: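 Test compound incubated with rat liver microsomes at 37 °C over a time course. Samples analysed by mass spectrometry, with extracted-ion chromatograms monitored for parent and oxidised species. Recovery calculated from the AUC of the extracted ion.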

[3] = values determined in Sprague Dawley rat; cited from earlier work
[4] = tested on: CEF transfected with ATG-MYC; test: Focus assay: microtumor formation by ATG-MYC expressing vector in CEF; assay type: cell-based, chicken

MYC, sequence (P01106 whole entry, species assumed): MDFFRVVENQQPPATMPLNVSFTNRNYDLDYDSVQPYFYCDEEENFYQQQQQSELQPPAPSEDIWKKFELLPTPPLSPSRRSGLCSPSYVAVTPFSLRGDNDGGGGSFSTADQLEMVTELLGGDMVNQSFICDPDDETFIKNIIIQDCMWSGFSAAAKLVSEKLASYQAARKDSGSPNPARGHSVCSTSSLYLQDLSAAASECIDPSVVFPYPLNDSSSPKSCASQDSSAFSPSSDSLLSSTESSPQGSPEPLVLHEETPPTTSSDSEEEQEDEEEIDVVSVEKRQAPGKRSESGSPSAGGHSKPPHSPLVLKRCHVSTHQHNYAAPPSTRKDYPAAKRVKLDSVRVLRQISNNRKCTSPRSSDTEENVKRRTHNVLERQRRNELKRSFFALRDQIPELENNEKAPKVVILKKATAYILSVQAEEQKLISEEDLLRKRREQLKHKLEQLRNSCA

ligand efficiency (LE) (MYC): 0.36
improvement in exposure (AUC) compared with 5a [1]: 30 fold
SMILES: NC(=O)c1ccc(-c2cc(-c3ccc(-c4nccs4)cc3)nc(-c3ccco3)c2)cc1 [5g]

fate of nitro group on incubation with rat liver microsomes [2]: readily eliminated
SMILES: NC(=O)c1ccc(-c2cc(-c3ccc([N+](=O)[O-])cc3)nc(-c3ccco3)c2)cc1 [5a]
Half-life [3]: 1.6 h

SMILES: CS(=O)(=O)NC(=O)c1ccc(-c2cc(-c3ccc(C#N)cc3)nc(-c3ccco3)c2)cc1 [5m]
loss of potency compared to 5a ([4]; CEF assay): 10 fold

SMILES: c1coc(-c2cc(-c3nccs3)cc(-c3ccc(-c4nccs4)cc3)n2)c1 [5j]
activity in the CEF assay [4]: not found to have any activity

From PMC6214403 (Bioorganic & medicinal chemistry, 2018)
